The values below come from ChEMBL document CHEMBL1123373, “9-(2-Deoxy-2-fluoro-beta-D-arabinofuranosyl)guanine: a metabolically stable cytotoxic analogue of 2'-deoxyguanosine” (J Med Chem, 1986).

The nature of experiment [1]: Compound was tested for its cytotoxicity against MGL-8 B -lymphoblasts. The format is functional, Homo sapiens. A digest of the protocol: (§1)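 Cells seeded at 1 × 10^5/mL in RPMI 1640 with 10% fetal calf serum, 2 mM L-glutamine and increasing drug concentrations. Cultured 3 days under 95% air/5% CO2. Viable cells counted microscopically after adding 0.1% erythrocin B, relative to drug-free cultures. Points are mean ± SEM, except the adenosine kinase-deficient mutant, which used duplicates.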

For another experiment, the system named is T-cell. The experiment in a line: Compound was tested for its cytotoxicity against T- cell line. The format is functional, cell-based. As to conditions: Homo sapiens. A digest of the protocol: as §1
In another experiment the test system is B-cell. Put plainly: Compound was tested for its cytotoxicity against B- cell line (Wi-L2 B -lymphoblasts). The format is functional, cell-based. Conditions: Homo sapiens. In a few lines: as §1
Experiment [2] relates to L1210. The experiment in a line: Compound was tested for its ability to inhibit the incorporation of [3H]dThd into DNA at concentration of 100 uM. Conditions: Mus musculus. The format is functional. A digest of the protocol: (§2)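 Cultured L1210 cells exposed to drug at 25, 50 or 100 µM. Label incorporation measured: [3H]dThd into DNA, [5-3H]Urd into RNA, [4,5-3H]L-Leu into protein. Values are percent inhibition of incorporation.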

Experiment [3] concerns L1210. The experiment in a line: Inhibition of DNA synthesis in L1210 cells by the compound was determined the reduced incorporation of incorporation of [3H]dThd into DNA at concentration of 25 uM. The format is functional. Conditions: Mus musculus. A digest of the protocol: as §2
Experiment [4] concerns L1210. Put plainly: Inhibition of DNA synthesis in L1210 cells by the compound was determined the reduced incorporation of incorporation of [3H]dThd into DNA at concentration of 50 uM. The format is functional. As to conditions: Mus musculus. A digest of the protocol: as §2
Experiment [5] has as its system L1210. Put plainly: Inhibition of protein synthesis in L1210 cells by the compound was determined the reduced incorporation of [4,5-3H]L-Leu into protein. The format is functional, Mus musculus. In a few lines: as §2
In experiment [6] the test system is L1210. Put plainly: Effect of compound on macromolecular synthesis in L1210 cells in culture; 8.5-17uM. The format is functional, cell-based. As to conditions: Mus musculus.
Another experiment concerns Wild type T- cell line. Put plainly: Compound was tested for its cytotoxicity against wild type T- cell line. The format is functional, cell-based. Conditions: Homo sapiens. In a few lines:
as §1

The subject of experiment [7] is L1210. The experiment in a line: Inhibition of RNA synthesis in L1210 cells by the compound was determined the reduced incorporation of [5-3H]-Urd into RNA at the concentration of 100 uM; NI denotes no inhibition. The format is functional, cell-based. Conditions: Mus musculus. In a few lines:
as §2

Activity calls are given as the source filed them. No cut-off for these calls is given here.

Usually IC50 stands for the concentration at which inhibition is half-maximal. Higher therefore signals weaker potency in that assay. For `Nc1nc2c(ncn2[C@@H]2O[C@H](CO)[C@@H](O)[C@H]2O)c(=O)[nH]1` [GUANOSINE], the concentration for half-maximal inhibition (IC50) was found to be 7000 nM in experiment [1] and 100 nM in the experiment with T-cell.
As usually defined, the inhibition is the percentage by which the read-out fell short of the control. Usually Inhibition stands for the share of the control response that was lost under treatment. For the compound `Nc1nc(O)c2ncn([C@@H]3O[C@H](CO)[C@@H](O)[C@@H]3F)c2n1` [F-ARAG], the values for the IC50 with B-cell, with L1210 [6] and in the experiment with Wild type T- cell line were roughly 750 nM, 8500 nM and roughly 200 nM, respectively. The compound further had an inhibition at 100 µM with L1210 [2] of 76%. Besides, 25 µM produced 12% inhibition in the experiment on L1210 [3]. Moreover, the inhibition at 50 µM in the experiment on L1210 [4] is 62%. The compound also showed an Inhibition with L1210 [5] of 17%. Also, the inhibition result with L1210 [7] was “inactive”.
